From ChEMBL document CHEMBL1208782, “Synthesis and pharmacological validation of a novel series of non-steroidal FXR agonists” (Bioorg Med Chem Lett, 2010)
The source made the active and inactive calls. The calls are words filed in the database; no cut-off is given here.

What was measured:
[1] = Plasma concentration in db/db mouse at 5 mg/kg, po after 5 mins; format: ADME, organism-based; parameters: dose 5 mg/kg, route oral; details: read-out: Drug uptake
In short: (§1)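 Single dose to mice, 5 mg/kg po or 1 mg/kg iv. Plasma was sampled at 5, 10, 30, 90 and 240 min. Only parent compound was measured, in ng/mL.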

[2] = Plasma concentration in db/db mouse at 5 mg/kg, po after 10 mins; format: ADME, organism-based; parameters: dose 5 mg/kg, route oral; details: read-out: Drug uptake; in short: as §1
[3] = Plasma concentration in db/db mouse at 5 mg/kg, po after 30 mins; format: ADME, organism-based; parameters: dose 5 mg/kg, route oral; details: read-out: Drug uptake; in short: as §1
[4] = Plasma concentration in db/db mouse at 5 mg/kg, po after 90 mins; format: ADME, organism-based; parameters: dose 5 mg/kg, route oral; details: read-out: Drug uptake; in short: as §1
[5] = Plasma concentration in db/db mouse at 5 mg/kg, po after 240 mins; format: ADME, organism-based; parameters: dose 5 mg/kg, route oral; details: read-out: Drug uptake; in short: as §1
[6] = Oral bioavailability in db/db mouse at 5 mg/kg, po; format: ADME, organism-based; details: in vivo
In short: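 Derived from the single-dose mouse plasma time courses of parent compound, 5-240 min. Dosing was 5 mg/kg po or 1 mg/kg iv. Volume of distribution is in mL/kg, clearance in mL/h/kg, and oral bioavailability in %.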

[7] = Plasma concentration in db/db mouse at 1 mg/kg, iv after 5 mins; format: ADME, organism-based; parameters: dose 1 mg/kg, route intravenous; details: read-out: Drug uptake; in short: as §1
[8] = Plasma concentration in db/db mouse at 1 mg/kg, iv after 10 mins; format: ADME, organism-based; parameters: dose 1 mg/kg, route intravenous; details: read-out: Drug uptake; in short: as §1
[9] = Plasma concentration in db/db mouse at 1 mg/kg, iv after 30 mins; format: ADME, organism-based; parameters: dose 1 mg/kg, route intravenous; details: read-out: Drug uptake; in short: as §1
[10] = Plasma concentration in db/db mouse at 1 mg/kg, iv after 90 mins; format: ADME, organism-based; parameters: dose 1 mg/kg, route intravenous; details: read-out: Drug uptake; in short: as §1
[11] = Clearance in db/db mouse at 1 mg/kg, iv; format: ADME, organism-based; parameters: dose 1 mg/kg, route intravenous; details: in vivo
In short: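 Mice received a single dose of 5 mg/kg po or 1 mg/kg iv. Plasma was sampled at 5, 10, 30, 90 and 240 min and the parent compound alone was measured (ng/mL). Clearance (mL/h/kg), Vd (mL/kg) and oral bioavailability were derived from these plasma profiles.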

Liver [12] = assay: Drug level in db/db mouse liver measured metabolites as glucuronide at 5 mg/kg, po after 240 mins; format: ADME, organism-based; parameters: dose 5 mg/kg, route oral; details: in vivo, 4 h
In short: (§2)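 Mice got a single dose, 5 mg/kg po or 1 mg/kg iv. Liver and bile were sampled 240 min after dosing. Parent carboxylic acid, its acyl-glucuronide and its taurine amide were quantified separately, in ng/mL. Glucuronide identity was confirmed by glucuronidase digestion of bile or bile extracts, which regenerated the parent.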

Liver [13] = assay: Drug level in db/db mouse liver measured metabolites as taurine amide at 5 mg/kg, po after 240 mins; format: ADME, organism-based; parameters: dose 5 mg/kg, route oral; details: in vivo, 4 h; in short: as §2
[14] = Drug level in db/db mouse bile measured metabolites as carboxylic acid at 5 mg/kg, po after 240 mins; format: ADME, organism-based; parameters: dose 5 mg/kg, route oral; details: in vivo, 4 h
[15] = Drug level in db/db mouse bile measured metabolites as glucuronide at 5 mg/kg, po after 240 mins; format: ADME, organism-based; parameters: dose 5 mg/kg, route oral; details: in vivo, 4 h
[16] = Drug level in db/db mouse bile measured metabolites as taurine amide at 5 mg/kg, po after 240 mins; format: ADME, organism-based; parameters: dose 5 mg/kg, route oral; details: in vivo, 4 h; in short: as §2
Liver [17] = assay: Drug level in db/db mouse liver measured metabolites as carboxylic acid at 1 mg/kg, iv after 240 mins; format: ADME, organism-based; parameters: dose 1 mg/kg, route intravenous; details: in vivo, 4 h; in short: as §2
Liver [18] = assay: Drug level in db/db mouse liver measured metabolites as taurine amide at 1 mg/kg, iv after 240 mins; format: ADME, organism-based; parameters: dose 1 mg/kg, route intravenous; details: in vivo, 4 h; in short: as §2
[19] = Drug level in db/db mouse bile measured metabolites as carboxylic acid at 1 mg/kg, iv after 240 mins; format: ADME, organism-based; parameters: dose 1 mg/kg, route intravenous; details: in vivo, 4 h
[20] = Drug level in db/db mouse bile measured metabolites as glucuronide at 1 mg/kg, iv after 240 mins; format: ADME, organism-based; parameters: dose 1 mg/kg, route intravenous; details: in vivo, 4 h
[21] = Drug level in db/db mouse bile measured metabolites as taurine amide at 1 mg/kg, iv after 240 mins; format: ADME, organism-based; parameters: dose 1 mg/kg, route intravenous; details: in vivo, 4 h; in short: as §2
Mus musculus [22] = assay: Reduction in total plasma triglyceride level in db/db mouse at 1-25 mg/kg bid after 12 days; format: functional, organism-based
In short: (§3)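 C57BL/KSK-mLep^db/mLep^db mice were dosed orally at 1, 5 and 25 mg/kg b.i.d. for 12 days. Total plasma triglycerides and total plasma cholesterol were measured, with cholesterol reported as mg/dl. Significance was given at p<0.05, <0.01 and <0.001 levels.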

Mus musculus [23] = assay: Reduction in total plasma cholesterol level in db/db mouse at 1-25 mg/kg bid after 12 days; format: functional, organism-based; in short: as §3
[24] = Plasma concentration in db/db mouse at 25 mg/kg bid after 4 hrs by LC/MS-MS analysis; format: ADME, organism-based; parameters: dose 25 mg/kg; details: read-out: Drug uptake
In short: (§4)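 db/db mice were dosed twice daily for 12 days. Plasma and liver concentrations were determined 4 h and 24 h after the last administration.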

[25] = Plasma concentration in db/db mouse at 25 mg/kg bid after 24 hrs by LC/MS-MS analysis; format: ADME, organism-based; parameters: dose 25 mg/kg; details: read-out: Drug uptake; in short: as §4
Estrogen receptor = Estrogen receptor (Homo sapiens, UniProt P03372); assay: Agonist activity at ERalpha-LBD expressed in HEK293 cells assessed as Gal4-DBD interaction by cellular mammalian one hybrid assay; format: functional, cell-based
[26] = target: Peroxisome proliferator-activated receptor alpha (Homo sapiens, UniProt Q07869); assay: Agonist activity at PPARalpha-LBD expressed in HEK293 cells assessed as Gal4-DBD interaction by cellular mammalian one hybrid assay; format: functional, cell-based
[27] = target: Peroxisome proliferator-activated receptor gamma (Homo sapiens, UniProt P37231); assay: Agonist activity at PPARgamma-LBD expressed in HEK293 cells assessed as Gal4-DBD interaction by cellular mammalian one hybrid assay; format: functional, cell-based
[28] = Plasma concentration in db/db mouse at 1 mg/kg, iv after 240 mins; format: ADME, organism-based; parameters: dose 1 mg/kg, route intravenous; details: read-out: Drug uptake; in short: as §1
Liver [29] = assay: Drug level in db/db mouse liver measured metabolites as glucuronide at 1 mg/kg, iv after 240 mins; format: ADME, organism-based; parameters: dose 1 mg/kg, route intravenous; details: in vivo, 4 h; in short: as §2
Mus musculus [30] = assay: Reduction in total plasma cholesterol level in db/db mouse at 1 mg/kg bid after 12 days; format: functional; in short: as §3

Sequence of Peroxisome proliferator-activated receptor gamma (P37231 whole entry, the tested form may be a part): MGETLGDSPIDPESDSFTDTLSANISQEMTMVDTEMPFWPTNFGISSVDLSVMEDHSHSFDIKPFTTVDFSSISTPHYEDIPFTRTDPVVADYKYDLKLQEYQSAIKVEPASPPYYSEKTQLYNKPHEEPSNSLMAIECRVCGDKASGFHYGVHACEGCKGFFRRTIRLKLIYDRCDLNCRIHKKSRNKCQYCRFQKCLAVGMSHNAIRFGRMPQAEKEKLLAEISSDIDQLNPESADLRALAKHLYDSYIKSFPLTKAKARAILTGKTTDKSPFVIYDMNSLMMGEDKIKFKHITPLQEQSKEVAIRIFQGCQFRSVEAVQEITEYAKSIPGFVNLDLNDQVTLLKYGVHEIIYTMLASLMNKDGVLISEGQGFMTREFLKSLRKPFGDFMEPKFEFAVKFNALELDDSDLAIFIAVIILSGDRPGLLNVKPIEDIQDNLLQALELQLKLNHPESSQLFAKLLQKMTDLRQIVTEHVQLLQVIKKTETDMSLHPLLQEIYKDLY
Sequence of Peroxisome proliferator-activated receptor alpha (Q07869 whole entry, the tested form may be a part): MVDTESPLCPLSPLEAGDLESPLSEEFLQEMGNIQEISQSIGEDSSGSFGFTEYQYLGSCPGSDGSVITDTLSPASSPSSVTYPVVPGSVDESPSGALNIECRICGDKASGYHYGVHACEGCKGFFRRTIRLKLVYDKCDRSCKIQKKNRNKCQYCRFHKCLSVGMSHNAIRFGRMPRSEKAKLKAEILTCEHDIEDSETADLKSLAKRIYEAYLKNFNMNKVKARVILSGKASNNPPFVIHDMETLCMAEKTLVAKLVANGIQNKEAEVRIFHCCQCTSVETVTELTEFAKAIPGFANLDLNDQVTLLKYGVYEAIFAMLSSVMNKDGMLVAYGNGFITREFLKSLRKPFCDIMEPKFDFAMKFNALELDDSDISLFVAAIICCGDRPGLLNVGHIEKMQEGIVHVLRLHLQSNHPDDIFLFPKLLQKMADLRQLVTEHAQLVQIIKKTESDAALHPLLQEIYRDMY
Sequence of Estrogen receptor (P03372 whole entry, the tested form may be a part): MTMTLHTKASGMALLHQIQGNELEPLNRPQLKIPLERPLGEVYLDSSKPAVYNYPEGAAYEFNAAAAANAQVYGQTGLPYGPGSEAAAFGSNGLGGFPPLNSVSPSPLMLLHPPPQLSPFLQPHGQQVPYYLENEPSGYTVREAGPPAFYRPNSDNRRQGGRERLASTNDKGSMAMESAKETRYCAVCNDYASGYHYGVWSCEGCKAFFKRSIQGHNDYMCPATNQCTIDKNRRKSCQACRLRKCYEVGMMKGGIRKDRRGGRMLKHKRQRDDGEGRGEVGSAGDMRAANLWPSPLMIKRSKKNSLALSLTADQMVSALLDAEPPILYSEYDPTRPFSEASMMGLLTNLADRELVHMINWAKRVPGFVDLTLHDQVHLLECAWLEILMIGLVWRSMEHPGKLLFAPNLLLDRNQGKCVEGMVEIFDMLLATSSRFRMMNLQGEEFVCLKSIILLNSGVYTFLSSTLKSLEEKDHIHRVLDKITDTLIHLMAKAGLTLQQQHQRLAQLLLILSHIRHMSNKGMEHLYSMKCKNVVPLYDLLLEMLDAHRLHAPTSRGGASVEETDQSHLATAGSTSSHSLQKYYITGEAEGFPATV

Row | concentration at 5 min [1] [ng/mL] | concentration at 10 min [2] [ng/mL] | concentration at 0.5 h [3] [ng/mL] | concentration at 1.5 h [4] [ng/mL] | concentration at 4 h [5] [ng/mL] | bioavailability [6] [%] | concentration at 5 min [7] [ng/mL] | concentration at 10 min [8] [ng/mL] | concentration at 0.5 h [9] [ng/mL] | concentration at 1.5 h [10] [ng/mL] | clearance [11] [mL/min/kg] | Drug uptake (Liver [12]) [ng/mL] | Drug uptake [14] [ng/mL] | Drug uptake [15] [ng/mL] | Drug uptake [16] [ng/mL] | Drug uptake (Liver [17]) [ng/mL] | Drug uptake [19] [ng/mL] | Drug uptake [20] [ng/mL] | Drug uptake [21] [ng/mL] | Compound | Activity (Mus musculus [22]) | further results
1 | 57 | 92 | 420 | 267 | 14 | 16.2 | 1620 | 1600 | 361 | 122 | 16.8 | 2872 | 1697 | 18928 | 22443 | 262 | 472 | 4261 | 11927 | CC(C)c1onc(-c2c(Cl)cccc2Cl)c1COc1ccc(N(C)Cc2ccc(C(=O)O)cc2)c(C(F)(F)F)n1 | Active | Drug uptake (Liver [13]): 372 ng/mL; Drug uptake (Liver [18]): 134 ng/mL; Activity (Mus musculus [23]): Active; concentration at 4 h [24]: 512 nM; concentration at 24 h [25]: 3 nM; EC50 (Estrogen receptor): > 10 µM; EC50 [26]: > 10 µM; EC50 [27]: > 10 µM
2 | 427 | 283 | 531 | 370 | 52 | 16.1 | 745 | 437 | 325 | 398 | 11.9 | 172 | 1446 | 2807 | 47638 | 23 | 173 | 150 | 10013 | CN(Cc1ccc(C(=O)O)cc1)c1ccc(OCc2c(-c3c(Cl)cccc3Cl)noc2C2CC2)nc1C(F)(F)F | Active | concentration at 4 h [28]: 94 ng/mL; Drug uptake (Liver [29]): 17 ng/mL; Activity (Mus musculus [23]): Active; Activity (Mus musculus [30]): 97.2 mg/dL; concentration at 4 h [24]: 344 nM; concentration at 24 h [25]: 11 nM; EC50 (Estrogen receptor): > 10 µM; EC50 [26]: > 10 µM; EC50 [27]: > 10 µM
